From ChEMBL document CHEMBL1649372, “Discovery of highly potent agents against influenza A virus” (Eur J Med Chem, 2011)
Active and inactive are the calls of the source. The calls are words filed in the database; no cut-off is given here.

These compounds were tested on Influenza A virus (assay: Antiviral activity against amantadine-sensitive Influenza A virus A/Hong Kong/8/68 (H3N2) infected in MDCK cells assessed as host cell survival after 72 hrs by CCK8 method).
Type: functional, organism-based
In short: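 Compounds added with TPCK and 0.3% BSA and preincubated 30 min at 37 °C. Cells then infected with about 0.01 MOI A/Hong Kong/8/68 (H3N2) and incubated 72 h at 37 °C in 5% CO2. CCK-8 reagent then added to read host cell survival.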
`CN[C@@H]1C[C@@H]2C[C@H]([C@H]1C)C2(C)C` gave an IC50 of 23.5 µM. For `Cc1ccc(/C=N/[C@@H]2C[C@@H]3C[C@H]([C@H]2C)C3(C)C)cc1`, the IC50 was 13.9 µM. Compound `CC(C)N[C@@H]1C[C@@H]2C[C@H]([C@H]1C)C2(C)C` has an IC50 greater than 200 µM. `C[C@@H]1[C@H]2C[C@@H](C[C@H]1/N=C/c1ccc(O)cc1)C2(C)C` showed an IC50 of 0.088 µM. With `C[C@@H]1[C@H]2C[C@@H](C[C@H]1/N=C/c1cccc(O)c1)C2(C)C` the IC50 was 5.99 µM. For `NC12CC3CC(CC(C3)C1)C2` [AMANTADINE], the IC50 was 21.1 µM. Work on `C[C@@H]1[C@H]2C[C@@H](C[C@H]1/N=C/c1ccc(F)cc1)C2(C)C` yielded an IC50 of 16.3 µM. `C[C@@H]1[C@H]2C[C@@H](C[C@H]1NCc1ccc(F)cc1)C2(C)C` showed an IC50 greater than 200 µM. Work on `C[C@@H]1[C@H]2C[C@@H](C[C@H]1NCc1ccc(O)cc1)C2(C)C` yielded an IC50 greater than 200 µM. `C[C@@H]1[C@H]2C[C@@H](C[C@H]1NC1CCCCC1)C2(C)C` was tested, and the IC50 was 43.7 µM. Compound `C[C@@H]1[C@H]2C[C@@H](C[C@H]1/N=C/c1ccc(N(C)C)cc1)C2(C)C` has an IC50 of 38.4 µM. `C[C@@H]1[C@H]2C[C@@H](C[C@H]1/N=C/c1ccccc1O)C2(C)C` gave an IC50 of 20.3 µM. `C[C@@H]1[C@H]2C[C@@H](C[C@H]1/N=C/c1ccccc1)C2(C)C` showed an IC50 of 7.78 µM. In the case of `CCN[C@@H]1C[C@@H]2C[C@H]([C@H]1C)C2(C)C`, the IC50 is reported as greater than 200 µM. `C[C@@H]1[C@H]2C[C@@H](C[C@H]1NCC1CC1)C2(C)C` gave an IC50 of 28.5 µM.

What follows are compounds tested on Influenza A virus (assay: Antiviral activity against amantadine-sensitive Influenza A virus A/Hong Kong/8/68 (H3N2) infected in MDCK cells at 0.01 to 10 uM after 2 to 3 days by crystal violet staining by plaque reduction assay).
Type: functional, organism-based
In short: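 MDCK monolayer infected with 0.01 MOI A/Hong Kong/8/68 for 1 h at 37 °C. Inoculum removed and cells washed twice with PBS, then overlaid with 1% agar DMEM containing test agent. Plaque formation scored.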
For `C[C@@H]1[C@H]2C[C@@H](C[C@H]1/N=C/c1ccc(O)cc1)C2(C)C`, the Activity was “Active”.

What follows are compounds tested on Influenza A virus (assay: Ratio of compound IC50 to amantadine IC50 for Influenza A virus A/Hong Kong/8/68 (H3N2)).
Type: functional
`C[C@@H]1[C@H]2C[C@@H](C[C@H]1/N=C/c1ccc(O)cc1)C2(C)C` was tested, and the “Ratio IC50” value was 240.
